From ChEMBL document CHEMBL1130124, “Synthesis and opioid activity of [D-Pro10]dynorphin A-(1-11) analogues with N-terminal alkyl substitution” (J Med Chem, 1997)

Columns and labels:
Cavia porcellus [1] = species: Cavia porcellus; experiment: Opioid antagonist activity in guinea pig ileum assay; assay type: functional; details: read-out: pA2 (converted)
Outline: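 Guinea pig ileum antagonism: tissue incubated 10 min with peptide (10 μM where stated), then given […]. Shift measured relative to the agonist IC50 obtained without test peptide.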

Cavia porcellus [2] = species: Cavia porcellus; experiment: The opioid activity by guinea pig ileum assay; assay type: functional
Outline: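 Guinea pig ileum twitch assay with cumulative peptide additions to the bath. IC50 values are means from three to six replicates using tissues from different animals.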

[3] = target: T1, Kappa-type opioid receptor (Cavia porcellus, UniProt P41144); experiment: Affinity against Opioid receptor kappa 2 was determined by measuring the inhibition of [3H]bremazocine binding to guinea pig cerebellar membranes; set-up: species or system Cerebellum, Membrane
[4] = target: Delta-type opioid receptor (Rattus norvegicus, UniProt P33533); experiment: Affinity against Opioid receptor delta 1 was determined by measuring the inhibition of [3H]DPDPE binding to rat forebrain membranes; assay type: cell membranes, Membrane
Outline: (§1)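 Rat forebrain membranes in 50 mM Tris pH 7.7, incubated 5 h at 4 °C. Final 10 μM bestatin, 30 μM captopril and 50 μM L-leucyl-L-leucine. Nonspecific binding defined with 10 μM levorphanol ([3H]DAMGO) or 10 μM unlabeled DPDPE ([3H]DPDPE). Competition curves fitted by nonlinear regression. Ratios use the lowest Ki as denominator.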

[5] = target: T1, Kappa-type opioid receptor; experiment: Affinity against Opioid receptor kappa 3 was determined by measuring the inhibition of [3H]NalBzoH binding to […]
[6] = target: T1, Kappa-type opioid receptor; experiment: Binding affinity towards Opioid receptor kappa 1 using [3H]diprenorphine as radioligand in guinea pig cerebellar membrane in absence of 120 mM NaCl + 50 uM Gpp(NH)p; assay type: cell membranes, Cerebellum
Outline: (§2)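 Guinea pig cerebellar membranes prepared in 50 mM Tris pH 7.4. [3H]diprenorphine at 0.3 nM final, 60 min at 25 °C, with 10 μM bestatin, 1 mM Leu-Leu and 100 nM DAMGO. Run without or with 120 mM NaCl plus 50 μM Gpp(NH)p. Nonspecific binding with 1 μM Dyn A-(1–13)NH2. Filtration over polyethyleneimine-soaked filters; shift expressed as IC50(+)/IC50(–).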

[7] = target: T1, Kappa-type opioid receptor; experiment: Binding affinity towards Opioid receptor kappa 1 using [3H]diprenorphine as radioligand in guinea pig cerebellar membrane in presence of 120 mM NaCl + 50 uM Gpp(NH)p; assay type: cell membranes, Cerebellum; outline: as §2
[8] = target: T1, Kappa-type opioid receptor; experiment: Affinity against Opioid receptor kappa 1 was determined by measuring the inhibition of [3H]U-69593 binding to guinea pig […]
[9] = IC50 ratio measured as the IC50(presence of 50 uM of Gpp(NH)p)/IC50 (absence of 50 uM of Gpp(NH)p).; outline: as §2
[10] = target: T2, Opioid receptors; mu/kappa/delta (Homo sapiens) (UniProt P41145+P41143+P35372); experiment: Ki ratio is measured as the Ki values of kappa/mu/delta receptors; 1/8.8/41; assay type: protein assay
Outline: as §1, with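 “regression. IC50 converted to Ki by Cheng–Prusoff with KD 0.314 nM (DAMGO) and 7.63 nM (DPDPE).” for “regression.”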

[11] = target: Kappa-type opioid receptor (Homo sapiens) (UniProt P41145); experiment: Ki ratio is measured as the Ki values of kappa-1/kappa.2/kappa.3 receptors; 1/233/5.3
Outline: (§3)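 Hartley guinea pig whole-brain homogenate in 50 mM Tris-HCl pH 7.7 (6.67 mg wet tissue/mL; 5 mM EDTA for NalBzoH). Radioligands ~1 nM: [3H]U69,593 (κ1); [3H]bremazocine plus 100 nM DAMGO, DSLET and U69,593 (κ2); [3H]NalBzoH plus 100 nM U69,593 (κ3). Test peptide 10⁻⁵–10⁻¹¹ M, 1 h at 25 °C, with bacitracin/bestatin/thiorphan. Nonspecific binding: 1 μM U69,593, 10 μM bremazocine or NalBzoH. Filtration; Ki via Cheng–Prusoff.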

Mu-type opioid receptor = Mu-type opioid receptor (Rattus norvegicus, UniProt P33535); experiment: Affinity against Opioid receptor mu 1 was determined by measuring the inhibition of [3H]DAMGO binding to rat forebrain membranes; assay type: cell membranes, Membrane; outline: as §1
[12] = target: T1, Kappa-type opioid receptor; experiment: Affinity against Opioid receptor kappa 1 was determined by measuring the inhibition of [3H]bremazocine binding to guinea pig cerebellar membranes
Outline: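 Guinea pig cerebellar membranes with [3H]bremazocine in 20 mM HEPES pH 7.4, 3 h at 4 °C. 100 nM DAMGO and 100 nM bestatin present; nonspecific binding with 10 μM Dyn A-(1–13)NH2. Competition curves fitted by nonlinear regression. Selectivity ratios use the lowest Ki as denominator.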

[13] = target: T2, Opioid receptors; mu/kappa/delta (Homo sapiens); experiment: Ki ratio is measured as the Ki values of kappa/mu/delta receptors; 1/21/880; assay type: protein assay
Outline: as §1, with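 “regression. IC50 converted to Ki by Cheng–Prusoff with KD 0.314 nM (DAMGO) and 7.63 nM (DPDPE).” for “regression.”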

[14] = target: Kappa-type opioid receptor (Homo sapiens) (UniProt P41145); experiment: Ki ratio is measured as the Ki values of kappa-1/kappa.2/kappa.3 receptors; 1/150/17; outline: as §3
[15] = target: T2, Opioid receptors; mu/kappa/delta (Homo sapiens); experiment: Ki ratio is measured as the Ki values of kappa/mu/delta receptors; 1/480/27900; assay type: protein assay
Outline: as §1, with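 “regression. IC50 converted to Ki by Cheng–Prusoff with KD 0.314 nM (DAMGO) and 7.63 nM (DPDPE).” for “regression.”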

Delta-type opioid receptor, sequence (P33533 whole entry): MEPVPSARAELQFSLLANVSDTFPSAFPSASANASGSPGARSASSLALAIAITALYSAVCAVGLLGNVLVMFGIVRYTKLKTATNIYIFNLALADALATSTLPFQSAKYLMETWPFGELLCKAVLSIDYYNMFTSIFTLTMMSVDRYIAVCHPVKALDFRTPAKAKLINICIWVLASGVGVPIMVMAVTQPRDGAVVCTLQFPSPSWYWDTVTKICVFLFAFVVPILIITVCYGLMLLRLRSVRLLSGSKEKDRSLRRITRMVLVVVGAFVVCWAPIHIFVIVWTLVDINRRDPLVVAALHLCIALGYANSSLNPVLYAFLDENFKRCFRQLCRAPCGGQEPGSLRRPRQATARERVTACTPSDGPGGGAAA
T2 sequence (P35372 whole entry, looked up): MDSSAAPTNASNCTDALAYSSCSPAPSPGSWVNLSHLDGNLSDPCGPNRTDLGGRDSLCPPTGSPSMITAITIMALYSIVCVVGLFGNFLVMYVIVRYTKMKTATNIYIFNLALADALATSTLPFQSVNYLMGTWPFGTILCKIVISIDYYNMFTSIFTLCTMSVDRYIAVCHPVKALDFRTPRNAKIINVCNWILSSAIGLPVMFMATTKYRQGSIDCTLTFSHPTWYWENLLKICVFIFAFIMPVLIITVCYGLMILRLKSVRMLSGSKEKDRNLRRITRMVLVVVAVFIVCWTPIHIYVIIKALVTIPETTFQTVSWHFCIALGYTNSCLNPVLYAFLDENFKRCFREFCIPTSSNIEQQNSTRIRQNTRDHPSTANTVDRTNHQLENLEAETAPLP
T2 sequence (P41143 whole entry, looked up): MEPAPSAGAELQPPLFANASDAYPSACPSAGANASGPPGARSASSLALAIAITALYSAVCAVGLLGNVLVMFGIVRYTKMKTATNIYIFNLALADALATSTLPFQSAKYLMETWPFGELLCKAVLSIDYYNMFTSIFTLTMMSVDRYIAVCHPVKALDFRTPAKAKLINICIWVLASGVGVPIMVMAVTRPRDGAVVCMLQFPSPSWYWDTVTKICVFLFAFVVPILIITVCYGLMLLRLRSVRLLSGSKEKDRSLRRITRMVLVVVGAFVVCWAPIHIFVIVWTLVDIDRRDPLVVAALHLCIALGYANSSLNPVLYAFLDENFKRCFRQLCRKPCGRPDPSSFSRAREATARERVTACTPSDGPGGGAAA
T2 sequence (P41145 whole entry, looked up): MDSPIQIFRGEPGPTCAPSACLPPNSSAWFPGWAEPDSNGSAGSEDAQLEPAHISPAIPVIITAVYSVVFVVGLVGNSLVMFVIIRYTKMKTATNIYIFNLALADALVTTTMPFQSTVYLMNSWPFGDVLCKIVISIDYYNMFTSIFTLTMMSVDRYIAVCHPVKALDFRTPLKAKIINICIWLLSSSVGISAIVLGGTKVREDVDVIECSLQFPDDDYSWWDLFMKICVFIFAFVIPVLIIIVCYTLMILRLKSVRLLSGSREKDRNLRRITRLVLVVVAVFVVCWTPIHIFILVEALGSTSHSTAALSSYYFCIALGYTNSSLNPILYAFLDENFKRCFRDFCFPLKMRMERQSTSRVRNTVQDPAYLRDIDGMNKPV
T1 sequence (P41144 whole entry): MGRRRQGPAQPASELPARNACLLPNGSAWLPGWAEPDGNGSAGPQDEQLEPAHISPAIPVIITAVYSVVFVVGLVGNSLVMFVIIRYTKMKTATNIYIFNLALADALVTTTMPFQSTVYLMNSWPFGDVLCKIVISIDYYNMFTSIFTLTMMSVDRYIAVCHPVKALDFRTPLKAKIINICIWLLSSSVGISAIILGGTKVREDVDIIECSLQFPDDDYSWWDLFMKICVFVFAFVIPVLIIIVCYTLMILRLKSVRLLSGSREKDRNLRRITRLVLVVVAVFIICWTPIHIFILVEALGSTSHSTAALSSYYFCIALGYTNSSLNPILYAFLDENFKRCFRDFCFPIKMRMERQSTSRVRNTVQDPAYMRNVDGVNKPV
Mu-type opioid receptor, sequence (P33535 whole entry): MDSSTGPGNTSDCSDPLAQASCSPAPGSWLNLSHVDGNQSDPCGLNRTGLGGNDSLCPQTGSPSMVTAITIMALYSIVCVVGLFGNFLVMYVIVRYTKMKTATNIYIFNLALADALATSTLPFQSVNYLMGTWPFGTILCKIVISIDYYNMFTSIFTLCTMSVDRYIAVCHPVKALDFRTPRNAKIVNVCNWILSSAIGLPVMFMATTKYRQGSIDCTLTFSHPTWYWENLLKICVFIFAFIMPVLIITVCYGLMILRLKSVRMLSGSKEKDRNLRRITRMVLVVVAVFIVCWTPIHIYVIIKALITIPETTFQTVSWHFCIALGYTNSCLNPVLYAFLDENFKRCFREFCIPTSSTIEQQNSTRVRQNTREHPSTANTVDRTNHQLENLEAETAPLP
Kappa-type opioid receptor (Homo sapiens), sequence (P41145 whole entry): as the sequence (P41145 whole entry, looked up) above

Row | Structure (SMILES) | Kb (Cavia porcellus [1]) | IC50 (Cavia porcellus [2]) | Ki [4] | IC50 [6] | IC50 [7] | Ratio [9] | further results
1 | CC[C@H](C)[C@H](NC(=O)[C@H](CCCN=C(N)N)NC(=O)[C@H](CCCN=C(N)N)NC(=O)[C@H](CC(C)C)NC(=O)[C@H](Cc1ccccc1)NC(=O)CNC(=O)CNC(=O)[C@@H](N)Cc1ccc(O)cc1)C(=O)N[C@@H](CCCN=C(N)N)C(=O)N1CCC[C@@H]1C(=O)N[C@@H](CCCCN)C(=O)O | 63.1 nM |  |  |  |  |  | 
2 | C=CCN(CC=C)[C@@H](Cc1ccc(O)cc1)C(=O)NCC(=O)NCC(=O)N[C@@H](Cc1ccccc1)C(=O)N[C@@H](CC(C)C)C(=O)N[C@@H](CCCN=C(N)N)C(=O)N[C@@H](CCCN=C(N)N)C(=O)N[C@H](C(=O)N[C@@H](CCCN=C(N)N)C(=O)N1CCCC1C(=O)N[C@@H](CCCCN)C(=O)O)[C@@H](C)CC (stereo in doubt) |  | > 3000 nM | 149 nM | 21.3 nM | 64.6 nM | 3.03 | IC50 [3]: 4970 nM; Ki [5]: 113 nM; Ki [8]: 21.3 nM; Ki ratio [10]: kappa/mu/delta; Ki ratio [11]: kappa/delta/mu
3 | CC[C@H](C)[C@H](NC(=O)[C@H](CCCN=C(N)N)NC(=O)[C@H](CCCN=C(N)N)NC(=O)[C@H](CC(C)C)NC(=O)[C@H](Cc1ccccc1)NC(=O)CNC(=O)CNC(=O)[C@H](Cc1ccc(O)cc1)N(Cc1ccccc1)Cc1ccccc1)C(=O)N[C@@H](CCCN=C(N)N)C(=O)N1CCCC1C(=O)N[C@@H](CCCCN)C(=O)O (stereo in doubt) [listing 1 of 3 here] |  |  | 2770 nM | 43.2 nM | 391 nM |  | Ki (Mu-type opioid receptor): 128 nM; Ki [12]: 3.66 nM
4 | CC[C@H](C)[C@H](NC(=O)[C@H](CCCN=C(N)N)NC(=O)[C@H](CCCN=C(N)N)NC(=O)[C@H](CC(C)C)NC(=O)[C@H](Cc1ccccc1)NC(=O)CNC(=O)CNC(=O)[C@H](Cc1ccc(O)cc1)N(Cc1ccccc1)Cc1ccccc1)C(=O)N[C@@H](CCCN=C(N)N)C(=O)N1CCCC1C(=O)N[C@@H](CCCCN)C(=O)O (stereo in doubt) [listing 2 of 3 here] |  | 228 nM |  |  |  |  | 
5 | C=CCN[C@@H](Cc1ccc(O)cc1)C(=O)NCC(=O)NCC(=O)N[C@@H](Cc1ccccc1)C(=O)N[C@@H](CC(C)C)C(=O)N[C@@H](CCCN=C(N)N)C(=O)N[C@@H](CCCN=C(N)N)C(=O)N[C@H](C(=O)N[C@@H](CCCN=C(N)N)C(=O)N1CCCC1C(=O)N[C@@H](CCCCN)C(=O)O)[C@@H](C)CC (stereo in doubt) | 25.1 nM |  |  |  |  |  | 
6 | CC[C@H](C)[C@H](NC(=O)[C@H](CCCN=C(N)N)NC(=O)[C@H](CCCN=C(N)N)NC(=O)[C@H](CC(C)C)NC(=O)[C@H](Cc1ccccc1)NC(=O)CNC(=O)CNC(=O)[C@H](Cc1ccc(O)cc1)N(CC1CC1)CC1CC1)C(=O)N[C@@H](CCCN=C(N)N)C(=O)N1CCCC1C(=O)N[C@@H](CCCCN)C(=O)O (stereo in doubt) | 50.1 nM | > 100000 nM | 166 nM | 3.31 nM | 29.1 nM | 8.79 | IC50 [3]: 388 nM; Ki [5]: 44.4 nM; Ki (Mu-type opioid receptor): 3.9 nM; Ki [8]: 2.61 nM; Ki [12]: 0.19 nM; Ki ratio [13]: kappa/mu/delta; Ki ratio [14]: kappa/mu/delta
7 | CC[C@H](C)[C@H](NC(=O)[C@H](CCCN=C(N)N)NC(=O)[C@H](CCCN=C(N)N)NC(=O)[C@H](CC(C)C)NC(=O)[C@H](Cc1ccccc1)NC(=O)CNC(=O)CNC(=O)[C@H](Cc1ccc(O)cc1)NCC1CC1)C(=O)N[C@@H](CCCN=C(N)N)C(=O)N1CCCC1C(=O)N[C@@H](CCCCN)C(=O)O (stereo in doubt) | 50.1 nM | 2.16 nM | 558 nM | 0.41 nM | 27.1 nM | 66.9 | Ki ratio [15]: kappa/delta/mu
8 | CC[C@H](C)[C@H](NC(=O)[C@H](CCCN=C(N)N)NC(=O)[C@H](CCCN=C(N)N)NC(=O)[C@H](CC(C)C)NC(=O)[C@H](Cc1ccccc1)NC(=O)CNC(=O)CNC(=O)[C@H](Cc1ccc(O)cc1)N(Cc1ccccc1)Cc1ccccc1)C(=O)N[C@@H](CCCN=C(N)N)C(=O)N1CCCC1C(=O)N[C@@H](CCCCN)C(=O)O (stereo in doubt) [listing 3 of 3 here] |  |  |  |  |  | 9.05 | 
